Results as given in ChEMBL document CHEMBL4431315, “Jatrophane Diterpenoids as Modulators of P-Glycoprotein-Dependent Multidrug Resistance (MDR): Advances of Structure-Activity Relationships and Discovery of Promising MDR Reversal Agents” (J Med Chem, 2016).
Calls of active or inactive are those of the source. The rule behind the calls is not given here.

Key:
NCI/ADR-RES = assay: Intrinsic cytotoxicity against human MCF7/ADR cells assessed as inhibition of cell proliferation after 48 hrs by MTT assay; type: cell-based
How it was run: (§1)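 Seeded at 5 × 10^3 cells/well with graded compound levels, DMSO as negative control, 48 h. MTT added for 4 h, formazan dissolved in DMSO, OD read at 570 nm (reference 630 nm). IC50 by nonlinear regression; triplicate samples.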

[1] = Half life in Sprague-Dawley rat liver microsomes at 100 uM by HPLC-UV analysis; type: ADME, Microsome
HepG2 [2] = assay: Cytotoxicity against adriamycin-resistant human HepG2 cells assessed as inhibition of cell proliferation after 48 hrs by MTT assay; type: functional, cell-based; conditions: HepG2, 48 h; how it was run: as §1
[3] = target: T1, ATP-dependent translocase ABCB1 (Homo sapiens, UniProt P08183); assay: Inhibition of P-gp mediated efflux in adriamycin-resistant human HepG2 cells assessed as intracellular rhodamine-123 accumulation at 10 uM incubated in dark condition for 90 mins by flow cytometry relative to control; type: cell-based
T1 sequence (P08183 whole entry): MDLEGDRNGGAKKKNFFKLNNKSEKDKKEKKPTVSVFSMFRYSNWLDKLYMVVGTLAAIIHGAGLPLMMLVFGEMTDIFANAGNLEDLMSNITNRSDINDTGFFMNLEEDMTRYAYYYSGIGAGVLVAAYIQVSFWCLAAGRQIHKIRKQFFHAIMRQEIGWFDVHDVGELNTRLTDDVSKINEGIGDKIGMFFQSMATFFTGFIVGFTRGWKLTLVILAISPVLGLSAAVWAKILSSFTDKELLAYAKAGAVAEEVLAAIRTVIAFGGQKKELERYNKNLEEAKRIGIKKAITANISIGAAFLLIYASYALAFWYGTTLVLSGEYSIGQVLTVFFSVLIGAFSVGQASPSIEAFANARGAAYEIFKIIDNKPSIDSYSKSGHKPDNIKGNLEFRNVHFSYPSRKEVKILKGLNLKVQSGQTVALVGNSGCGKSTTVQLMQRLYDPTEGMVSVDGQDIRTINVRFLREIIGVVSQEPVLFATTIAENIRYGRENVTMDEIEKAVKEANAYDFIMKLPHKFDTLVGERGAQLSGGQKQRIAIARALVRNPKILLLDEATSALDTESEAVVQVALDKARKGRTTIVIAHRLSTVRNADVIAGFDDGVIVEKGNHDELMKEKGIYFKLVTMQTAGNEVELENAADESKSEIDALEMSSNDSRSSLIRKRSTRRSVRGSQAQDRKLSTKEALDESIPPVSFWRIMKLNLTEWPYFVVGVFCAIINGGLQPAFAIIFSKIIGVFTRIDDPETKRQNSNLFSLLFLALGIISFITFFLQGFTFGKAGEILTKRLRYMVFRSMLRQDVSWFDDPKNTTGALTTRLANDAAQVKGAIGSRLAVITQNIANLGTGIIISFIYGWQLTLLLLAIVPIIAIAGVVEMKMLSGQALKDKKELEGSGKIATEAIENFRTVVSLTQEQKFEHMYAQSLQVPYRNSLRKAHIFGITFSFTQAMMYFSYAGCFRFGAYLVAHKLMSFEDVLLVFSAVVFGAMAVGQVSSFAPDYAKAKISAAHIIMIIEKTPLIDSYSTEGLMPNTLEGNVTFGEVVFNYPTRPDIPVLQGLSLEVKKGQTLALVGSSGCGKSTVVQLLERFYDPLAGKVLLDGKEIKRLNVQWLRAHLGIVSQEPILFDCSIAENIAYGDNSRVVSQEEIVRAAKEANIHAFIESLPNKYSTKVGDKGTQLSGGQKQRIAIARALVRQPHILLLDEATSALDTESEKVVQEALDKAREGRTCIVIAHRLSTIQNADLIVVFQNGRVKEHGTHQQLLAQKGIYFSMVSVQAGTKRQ
How it was run: (§2)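 HepG2/ADR cells seeded at 5 × 10^5/well and given compound plus 10 μM Rho123 in the dark at 37 °C for 90 min. Cells washed twice in ice-cold PBS, resuspended in PBS, read by flow cytometry in FL1 (Em 525 nm). Fold of control = (treated fluorescence − background)/(Rho123-only fluorescence − background).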

[4] = Cytotoxicity against HLF cells assessed as inhibition of cell proliferation after 48 hrs by MTT assay; type: cell-based; conditions: Homo sapiens; how it was run: as §1
HepG2 [5] = assay: Multidrug resistance reversal activity in adriamycin-resistant human HepG2 cells xenografted in nude BALB/c mouse assessed as increase in mouse survival at 10 mg/kg, ip administered 2 hrs prior to ADR dosing at 5 mg/kg, ip on day 0/3/6 measured every day during compound dosing; type: functional, organism-based
How it was run: (§3)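 Female BALB/c nude mice, 5 weeks old, implanted s.c. in the right flank with 1 × 10^7 HepG2/ADR cells. At about 60 mm3, randomized into groups of seven and dosed ip on days 0, 3, 6: compound 10 mg/kg given 2 h before ADR 5 mg/kg. Controls got saline with 0.5% DMSO and 5% Kolliphor HS 15. Tumor size and body weight measured daily; survival tracked. IR from mean tumor weights; Student's t test, P < 0.05.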

[6] = target: T1, ATP-dependent translocase ABCB1; assay: Inhibition of P-gp mediated efflux in adriamycin-resistant human HepG2 cells assessed as intracellular rhodamine-123 accumulation at 2 uM incubated in dark condition for 90 mins by flow cytometry relative to control; type: cell-based; how it was run: as §2
[7] = target: T1, ATP-dependent translocase ABCB1; assay: Inhibition of P-gp mediated efflux in adriamycin-resistant human HepG2 cells assessed as intracellular rhodamine-123 accumulation at 1 uM incubated in dark condition for 90 mins by flow cytometry; type: cell-based; how it was run: as §2
[8] = Metabolic stability in Sprague-Dawley rat liver microsomes assessed as rate constant at 100 uM by HPLC-UV analysis; type: ADME, Microsome
How it was run: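 Rat liver microsomes at 1 mg protein/mL final, compound at 100 μM final (from a 10 mM CH3CN stock), in 100 mM PBS with 3.0 mM MgCl2 and 1.0 mM NADPH, pH 7.4, 37 °C. Sampled at 0 to 180 min and stopped with ice-cold CH3CN. Control run without NADPH. Centrifuged supernatants analysed by HPLC-UV; three independent experiments in triplicate.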

[9] = target: T1, ATP-dependent translocase ABCB1; assay: Inhibition of P-gp mediated efflux in adriamycin-resistant human HepG2 cells assessed as intracellular rhodamine-123 accumulation at 0.125 uM incubated in dark condition for 90 mins by flow cytometry relative to control; type: cell-based; how it was run: as §2
HepG2 [10] = assay: Multidrug resistance reversal activity in adriamycin-resistant human HepG2 cells xenografted in nude BALB/c mouse assessed as tumor growth inhibition at 10 mg/kg, ip administered 2 hrs prior to ADR dosing at 5 mg/kg, ip on day 0/3/6 measured every day during compound dosing; type: functional; how it was run: as §3

half-life at 100 µM [1]: 14.4 h
INH [3]: Active
FC [6]: 2.74
INH [7]: Active
k el at 100 µM [8]: 1.33e-05 s⁻¹
FC [9]: 1.34
Structure (SMILES): CC(=O)O[C@@H]1C[C@@H](OC(=O)c2ccccc2)/C(C)=C/[C@H]2[C@@H](OC(=O)c3ccccc3)[C@@H](C)[C@H](O)[C@]2(OC(C)=O)[C@H](O)[C@](C)(O)CCC1(C)C
IC50 (NCI/ADR-RES): > 150 µM
IC50 (HepG2 [2]): > 150 µM
IC50 [4]: > 100 µM
Activity (HepG2 [5]): Active
TGI (HepG2 [10]): 62.89%
